Results of several laboratories.
Protocols differ between the studies behind these lines.
Effect on: cell growth or viability

Structure (SMILES)	cell line	technique	time	setting	IC50
CCOc1cc2ncc(C#N)c(Nc3ccc(OCc4ccccn4)c(Cl)c3)c2cc1NC(=O)/C=C/CN(C)C	NCI-H2170	ATP luminescence			0.0057 µM
O=C(Nc1ccc(-c2ccc3ncn(Cc4ccccc4)c(=O)c3c2)cn1)c1ccc(F)cc1	A549	CCK-8	72 h		> 10 µM
C=CCn1c(=O)c2cnc(Nc3ccc(N4CCN(C)CC4)cc3)nc2n1-c1ccc2c(n1)[C@@](O)(CC)CC2	NCI-H1048	ATP luminescence	72 h		0.31 µM
COc1ccccc1/C=N/N=C1\C(=O)Nc2ccccc21	HUVEC	MTT	48 h		112 µg/mL
CCCCn1cnc2ccc(-c3ccc(NC(=O)Nc4ccc(F)cc4)nc3)cc2c1=O	A549	CCK-8	72 h		0.79 µM
NNc1nc2ccc(Br)cc2c(=O)n1-c1ccc(F)cc1	NIH3T3	MTT	48 h		> 200 µM
O=C1Nc2ccccc2/C1=N/N=C/c1cccc([N+](=O)[O-])c1	HUVEC	MTT	48 h		119 µg/mL
NNc1nc2c(Cl)cc(Cl)cc2c(=O)n1-c1ccc(F)cc1	NIH3T3	MTT	48 h		73.7 µM
CCCCC(=O)Nc1ccc(-c2ccc3ncn(CCC)c(=O)c3c2)c(C)n1	A549	CCK-8	72 h		> 10 µM
NNc1nc2ccc(Br)cc2c(=O)n1-c1ccc(Cl)cc1	NIH3T3	MTT	48 h		19.7 µM
CC(=O)Nc1ccc(O)cc1	NIH3T3		96 h		65.4 µM
COc1cccc2c1C(=O)c1c(O)c3c(c(O)c1C2=O)C[C@@](O)(C(=O)CO)C[C@@H]3O[C@H]1C[C@H](N)[C@H](O)[C@H](C)O1	HUVEC	MTT	24 h		31.2 µM
Cc1c(C)c2c(c(C)c1O)CCC(C)(COc1ccc(CC3SC(=O)NC3=O)cc1)O2 (stereo not shown)	NIH3T3		96 h		37.1 µM
O[C@@H]1[C@@H](O)[C@H](Nc2cc3cccnc3c3ncccc23)OC[C@H]1O	HFF-1	MTT	48 h	dark	42.8 µM
CCCn1cnc2ccc(-c3ccc(N4CCC(C)CC4=O)nc3)cc2c1=O (stereo not shown)	A549	CCK-8	72 h		> 10 µM
O=C(NO)Nc1nc2ccc(Br)cc2c(=O)n1-c1ccccc1	NIH3T3	MTT	48 h		122 µM
COc1cc(C(=O)c2nc(-c3ccnc4[nH]ccc34)c[nH]2)cc(OC)c1OC	PC-3	MTS	72 h		0.0301 µM
COc1c(Cl)cccc1Nc1c(-c2ccncc2OC[C@@H]2COCCO2)[nH]c2c1C(=O)NCC2	NCI-H2170	ATP luminescence			0.0246 µM
CN(C)C(=O)c1cc2cnc(Nc3ccc(-c4ccc5c(=O)cc(N6CCOCC6)oc5c4)cc3)nc2n1C1CCCC1	Kelly	ATP luminescence	72 h		0.19 µM
